# From ChEMBL document CHEMBL1121446, “Quantitative structure-pharmacokinetic relationships derived on antibacterial sulfonamides in rats and its comparison to quantitative structure-activity relationships” (J Med Chem, 1980)
# Species: Rattus norvegicus
# Assay: Metabolic clearance from the body in rat
# Format: ADME, organism-based
# Details: in vivo
# Procedure, shortened: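 Metabolic clearance calculated as total clearance minus renal clearance. Plasma levels were measured before and after hydrolysis of N4-acetyl metabolites.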
row,ClM [mL/min],SMILES
1,0.04,Nc1ccc(S(=O)(=O)Nc2ccc(Cl)cn2)cc1
2,0.03,Nc1ccc(S(=O)(=O)Nc2ncc(Cl)cc2Cl)cc1
3,0.02,Nc1ccc(S(=O)(=O)Nc2ncc(Br)cc2Br)cc1

# Further lines, the molecule ahead of its results:
row,SMILES,ClM [mL/min]
1,Nc1ccc(S(=O)(=O)Nc2ccccn2)cc1 [SULFAPYRIDINE],0.46
2,CN(C)c1ccc(NS(=O)(=O)c2ccc(N)cc2)nc1,0.19
3,Cc1cc(C)nc(NS(=O)(=O)c2ccc(N)cc2)c1,0.48
4,Nc1ccc(S(=O)(=O)Nc2ccc(Br)cn2)cc1,0.07

# Test system: not listed separately
# Assay: Renal clearance from the body
# Format: ADME, organism-based, Kidney
# Details: in vivo; read-out: CL_renal
# Procedure, shortened: (§1)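 Drug solutions were infused into rats at 1.9 mL/h, with plasma and urine concentrations measured simultaneously over time. Clearance = urine concentration × urine volume per minute / plasma concentration. Inulin and PAH clearances were also determined. Urine pH was set with NH4Cl (pH 5-6) or NaHCO3 (pH 7.8), compared with normal pH 6.8.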
row,CL renal [mL/min],SMILES
1,0.03,Nc1ccc(S(=O)(=O)Nc2ncc(Br)cc2Br)cc1

# Test system: not listed separately
# Assay: Total clearance from the body in rat
# Format: ADME, organism-based
# Details: in vivo, read-out: ClT
row,clearance [mL/min],SMILES
1,0.47,Cc1cnc(NS(=O)(=O)c2ccc(N)cc2)c(C#N)c1
2,0.099,Nc1ccc(S(=O)(=O)Nc2ccc(Cl)cn2)cc1
3,0.05,Nc1ccc(S(=O)(=O)Nc2ncc(Cl)cc2Cl)cc1
4,0.048,Nc1ccc(S(=O)(=O)Nc2ncc(Br)cc2Br)cc1

# The remaining lines, values behind:
row,SMILES,clearance [mL/min]
1,CCOc1cccnc1NS(=O)(=O)c1ccc(N)cc1,0.81
2,Nc1ccc(S(=O)(=O)Nc2ccccn2)cc1 [SULFAPYRIDINE],1.79
3,CN(C)c1ccc(NS(=O)(=O)c2ccc(N)cc2)nc1,0.62
4,Cc1cc(C)nc(NS(=O)(=O)c2ccc(N)cc2)c1,1.76
5,Nc1ccc(S(=O)(=O)Nc2ccc(Br)cn2)cc1,0.116

# Species: Rattus norvegicus
# Assay: Affinity for protein binding expressed as association constant in fresh rat serum
# Format: ADME, organism-based
# Details: not given
# Procedure, shortened: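 Sulfapyridines added to freshly prepared rat serum at 100-600 µmol/L in 100 µmol/L steps. Samples ultracentrifuged 10 h at 45000 rpm (g = 150000), 37 °C. Unbound drug in the top protein-free layer measured photometrically by Bratton-Marshall. Total drug measured before centrifugation, with controls correcting for sedimentation of unbound drug. Bound = total − free; Kassoc from a Scatchard plot.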
row,K ass,SMILES
1,10965 l M-1,Cc1cnc(NS(=O)(=O)c2ccc(N)cc2)c(C#N)c1
2,25703 l M-1,Nc1ccc(S(=O)(=O)Nc2ccc(Cl)cn2)cc1
3,12706 l M-1,Nc1ccc(S(=O)(=O)Nc2ncc(Cl)cc2Cl)cc1
4,13800 l M-1,Nc1ccc(S(=O)(=O)Nc2ncc(Br)cc2Br)cc1

# Second part, the molecule before the results:
row,SMILES,K ass
1,CCOc1cccnc1NS(=O)(=O)c1ccc(N)cc1,4169 l M-1
2,Nc1ccc(S(=O)(=O)Nc2ccccn2)cc1 [SULFAPYRIDINE],4592 l M-1
3,CN(C)c1ccc(NS(=O)(=O)c2ccc(N)cc2)nc1,8511 l M-1
4,Cc1cc(C)nc(NS(=O)(=O)c2ccc(N)cc2)c1,5495 l M-1

# Test system: not listed separately
# Assay: Acid dissociation constant
# Format: ADME
# Details: not given
# Procedure, shortened: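 pKa of the sulfapyridine acidic NH measured spectrophotometrically.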
row,pKa,SMILES
1,5.35,Cc1cnc(NS(=O)(=O)c2ccc(N)cc2)c(C#N)c1
2,7.04,Nc1ccc(S(=O)(=O)Nc2ccc(Cl)cn2)cc1
3,5.98,Nc1ccc(S(=O)(=O)Nc2ncc(Cl)cc2Cl)cc1
4,5.78,Nc1ccc(S(=O)(=O)Nc2ncc(Br)cc2Br)cc1

# The remaining lines, values behind:
row,SMILES,pKa
1,CCOc1cccnc1NS(=O)(=O)c1ccc(N)cc1,8.2
2,Nc1ccc(S(=O)(=O)Nc2ccccn2)cc1 [SULFAPYRIDINE],8.54
3,CN(C)c1ccc(NS(=O)(=O)c2ccc(N)cc2)nc1,9.21
4,Cc1cc(C)nc(NS(=O)(=O)c2ccc(N)cc2)c1,9.54
5,Nc1ccc(S(=O)(=O)Nc2ccc(Br)cn2)cc1,6.98

# Test system: not listed separately
# Assay: Half life in rat
# Format: ADME, organism-based
# Details: in vivo
# Procedure, shortened: (§2)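 Male Sprague-Dawley rats received the SA sodium salt, 50 mg/kg, into the tail vein within 1 min. Tail-artery blood was sampled over time and plasma separated by centrifugation. Unmetabolized and total SA were assayed by modified Bratton-Marshall before and after hydrolysis of N4 metabolites. ke (or kC,U for unchanged drug) was obtained by computer fitting to a one-compartment model. Vc = dose / extrapolated initial plasma concentration.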
row,half-life [h],SMILES
1,2.18,Cc1cnc(NS(=O)(=O)c2ccc(N)cc2)c(C#N)c1
2,21.6,Nc1ccc(S(=O)(=O)Nc2ccc(Cl)cn2)cc1
3,21.6,Nc1ccc(S(=O)(=O)Nc2ncc(Cl)cc2Cl)cc1
4,21.6,Nc1ccc(S(=O)(=O)Nc2ncc(Br)cc2Br)cc1

# Second part, the molecule before the results:
row,SMILES,half-life [h]
1,CCOc1cccnc1NS(=O)(=O)c1ccc(N)cc1,1.4
2,Nc1ccc(S(=O)(=O)Nc2ccccn2)cc1 [SULFAPYRIDINE],1.47
3,CN(C)c1ccc(NS(=O)(=O)c2ccc(N)cc2)nc1,2.08
4,Cc1cc(C)nc(NS(=O)(=O)c2ccc(N)cc2)c1,1.2
5,Nc1ccc(S(=O)(=O)Nc2ccc(Br)cn2)cc1,24.8

# Test system: not listed separately
# Assay: First order rate of elimination of unchanged drug in rat
# Format: ADME, organism-based
# Details: in vivo, read-out: kC,U (converted)
# Procedure, shortened: as §2
row,k el [s⁻¹],SMILES
1,5.56e-06,Nc1ccc(S(=O)(=O)Nc2ccc(Cl)cn2)cc1
2,8.33e-06,Nc1ccc(S(=O)(=O)Nc2ncc(Cl)cc2Cl)cc1
3,5.56e-06,Nc1ccc(S(=O)(=O)Nc2ncc(Br)cc2Br)cc1

# The remaining lines, values behind:
row,SMILES,k el [s⁻¹]
1,Nc1ccc(S(=O)(=O)Nc2ccccn2)cc1 [SULFAPYRIDINE],9.72e-05
2,CN(C)c1ccc(NS(=O)(=O)c2ccc(N)cc2)nc1,6.39e-05
3,Cc1cc(C)nc(NS(=O)(=O)c2ccc(N)cc2)c1,0.000117
4,Nc1ccc(S(=O)(=O)Nc2ccc(Br)cn2)cc1,2.78e-06

# Test system: not listed separately
# Assay: Overall elimination rate in rat
# Format: ADME, organism-based
# Details: in vivo, read-out: ke (converted)
# Procedure, shortened: as §2
row,k el [s⁻¹],SMILES
1,8.83e-05,Cc1cnc(NS(=O)(=O)c2ccc(N)cc2)c(C#N)c1
2,8.89e-06,Nc1ccc(S(=O)(=O)Nc2ccc(Cl)cn2)cc1
3,8.89e-06,Nc1ccc(S(=O)(=O)Nc2ncc(Cl)cc2Cl)cc1
4,8.89e-06,Nc1ccc(S(=O)(=O)Nc2ncc(Br)cc2Br)cc1

# More lines, now with the values behind:
row,SMILES,k el [s⁻¹]
1,CCOc1cccnc1NS(=O)(=O)c1ccc(N)cc1,0.000138
2,Nc1ccc(S(=O)(=O)Nc2ccccn2)cc1 [SULFAPYRIDINE],0.000131
3,CN(C)c1ccc(NS(=O)(=O)c2ccc(N)cc2)nc1,9.25e-05
4,Cc1cc(C)nc(NS(=O)(=O)c2ccc(N)cc2)c1,0.00016
5,Nc1ccc(S(=O)(=O)Nc2ccc(Br)cn2)cc1,7.78e-06

# Test system: not listed separately
# Assay: Renal clearance from the body in rat
# Format: ADME, organism-based, Kidney
# Details: in vivo, read-out: CL_renal
# Procedure, shortened: as §1
row,CL renal [mL/min],SMILES
1,0.06,Nc1ccc(S(=O)(=O)Nc2ccc(Cl)cn2)cc1
2,0.05,Nc1ccc(S(=O)(=O)Nc2ncc(Cl)cc2Cl)cc1

# Further lines, the molecule ahead of its results:
row,SMILES,CL renal [mL/min]
1,Nc1ccc(S(=O)(=O)Nc2ccccn2)cc1 [SULFAPYRIDINE],1.33
2,CN(C)c1ccc(NS(=O)(=O)c2ccc(N)cc2)nc1,0.43
3,Cc1cc(C)nc(NS(=O)(=O)c2ccc(N)cc2)c1,1.28
4,Nc1ccc(S(=O)(=O)Nc2ccc(Br)cn2)cc1,0.04

# Species: Rattus norvegicus
# Assay: Apparent volume of distribution was determined in rat
# Format: ADME, organism-based
# Details: in vivo
# Procedure, shortened: as §2
row,Vc [mL],SMILES
1,89.7,Cc1cnc(NS(=O)(=O)c2ccc(N)cc2)c(C#N)c1
2,185.5,Nc1ccc(S(=O)(=O)Nc2ccc(Cl)cn2)cc1
3,99.2,Nc1ccc(S(=O)(=O)Nc2ncc(Cl)cc2Cl)cc1
4,90.3,Nc1ccc(S(=O)(=O)Nc2ncc(Br)cc2Br)cc1

# More lines, now with the values behind:
row,SMILES,Vc [mL]
1,CCOc1cccnc1NS(=O)(=O)c1ccc(N)cc1,98.3
2,Nc1ccc(S(=O)(=O)Nc2ccccn2)cc1 [SULFAPYRIDINE],229
3,CN(C)c1ccc(NS(=O)(=O)c2ccc(N)cc2)nc1,111.2
4,Cc1cc(C)nc(NS(=O)(=O)c2ccc(N)cc2)c1,183
5,Nc1ccc(S(=O)(=O)Nc2ccc(Br)cn2)cc1,247.1
